Source: PubChem BioAssay
SENP7 inh: SENP7 protease inhibitors, primary screen, biochemical, luminescence, uHTS | Sentrin-specific protease 7 (Homo sapiens), Q9BQF6 | recombinant SENP7, Z-RLRGG-aminoluciferin luminescence, 40 min | inhibition, % at 5 µM | 1.5% of 330,000 active | AID 434973, 2010;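 active = inhibition above about 50% at the single test dose, limit read from the data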
Target sequence (Q9BQF6 706-1050 limits assumed): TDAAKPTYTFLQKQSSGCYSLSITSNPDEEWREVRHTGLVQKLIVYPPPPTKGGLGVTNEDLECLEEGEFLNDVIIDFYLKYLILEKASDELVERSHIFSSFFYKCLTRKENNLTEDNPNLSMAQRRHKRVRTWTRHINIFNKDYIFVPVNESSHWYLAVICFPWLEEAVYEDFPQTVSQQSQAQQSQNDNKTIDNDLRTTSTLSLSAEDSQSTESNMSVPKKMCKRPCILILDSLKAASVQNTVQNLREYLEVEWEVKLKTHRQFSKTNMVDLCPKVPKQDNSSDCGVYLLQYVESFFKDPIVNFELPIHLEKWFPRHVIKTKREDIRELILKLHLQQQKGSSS
SENP8 block-1: SENP8 protease inhibitors, primary screen, biochemical, luminescence; AID 2540, 2010; 1.2% of 330,000 active; purified SENP8, Z-RLRGG-aminoluciferin cleavage; inhibition, % at 10 µM; in the data active = inhibition above about 50%
SENP8 block-2: human SENP8 protease inhibitors, primary screen, biochemical, fluorescence, Nedd8 protein substrate, uHTS. recombinant SENP8. 0.64% of 360,000 active. Sentrin-specific protease 8 (Homo sapiens), Q96LD8. inhibition, % at 20 µM; in the data active = inhibition mostly above about 40%, no sharp cut-off; inactive = mostly below about 27%
SENP6 block: SENP6 protease inhibitors, primary screen, biochemical, luminescence, uHTS; 1.8% of 330,000 active; Recombinant SENP6 catalytic domain, aminoluciferin luminescence; inhibition, % at 10 µM; Sentrin-specific protease 6 (Homo sapiens), Q9GZR1;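 active = inhibition above about 50% at the single tested dose, limit read from the data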
SENP1 inh: human SENP1 catalytic domain inhibitors, primary screen, biochemical, FRET, uHTS; inhibition, % at 10 µM; AID 624204, 2012; Sentrin-specific protease 1 (Homo sapiens), Q9P0U3; recombinant SENP1 catalytic domain, CyPet-SUMO1-YPet FRET cleavage; 0.21% of 360,000 active;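 active = inhibition at least 30% at 10 µM, raw YFP signal under a set limit, fluorescence ratio 0.5 to 1.5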
Target sequence (Q9P0U3 419-644 limits assumed): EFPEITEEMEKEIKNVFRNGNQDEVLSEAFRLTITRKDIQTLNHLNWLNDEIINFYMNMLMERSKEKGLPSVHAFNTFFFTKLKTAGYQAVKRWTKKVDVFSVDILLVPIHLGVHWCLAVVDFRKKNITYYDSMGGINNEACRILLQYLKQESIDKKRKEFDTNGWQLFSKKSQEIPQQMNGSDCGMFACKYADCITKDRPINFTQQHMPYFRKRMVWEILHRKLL
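System: Recombinant human SENP1 catalytic domain, His6-tagged | Incubation: Enzyme reaction for 50 min at room temperature, dark | Medium: Tris pH 8 with BME, BSA, NP40 and catalase | Also added: 25 nM SUMO1 FRET substrate | Compound: 10 µM single point, 0.5% DMSO | Measured by: FRET fluorescence in CFP and YFP emission channels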
SENP8 conf: human SENP8 protease inhibitors, confirmation, biochemical, Nedd8 protein substrate, single concentration | shares compounds with SENP8 block-2 | purified SENP8, Nedd8-AMC/pro-Nedd8 cleavage fluorescence, 30 min | inhibition, % at 25 µM | 15% of 1,400 active | AID 624319, 2012; in the data active = inhibition mostly above about 39%, no sharp cut-off; inactive = mostly below about 34%
Each line names hits and unclear results; the compound was inactive in the other large screens (follow-up assays come after a bar, where shown); ! = a repeat was not active. Only some compounds are listed: those with a hit (about 2.5% of all), similar ones and a draw of the others.

O=C(OC1CCOC1=O)c1cc(S(=O)(=O)N2CCOCC2)c(Cl)cc1Cl (centres undefined)	none
O=C(Cc1n[nH]c(=O)[nH]c1=O)N/N=C/c1ccccc1	none
COc1ccc(N=C2S/C(=C\c3ccc(C)s3)C(=O)N2CC(C)C)cc1	SENP8 block-2 44.1 | SENP8 conf inactive
CC(C)(C)NC(=O)C(c1ccc(F)cc1)N(Cc1ccco1)C(=O)CCC(=O)Nc1ccccn1 (centres undefined)	none
O=C(Nc1nnc(Cc2ccc(F)cc2)s1)Nc1ccccc1F	none
O=C(NCCc1cccc(Cl)c1)c1cccc([N+](=O)[O-])c1	none
NC(=O)CC(NC(=O)c1ccccc1)c1ccc(NCc2ccc(F)c(F)c2)c([N+](=O)[O-])c1 (centres undefined)	none
CC(C)[C@H](NC(=O)N1CC(=O)Nc2ccccc21)C(=O)N[C@H](Cc1c[nH]c2ccccc12)C(=O)O	SENP8 block-2 44.0 | SENP8 conf inactive
COc1cc(C(=O)Nc2ccc(S(=O)(=O)Nc3nccc(C)n3)cc2)c([N+](=O)[O-])cc1OC	none
Cc1ccc(C)c(Oc2cc(NN3CCCCC3)c([N+](=O)[O-])cc2[N+](=O)[O-])c1	SENP8 block-2 42 | SENP8 conf inactive
O=C(/C(=C(\[O-])c1ccccc1)[n+]1ccc2ccccc2c1)c1ccc(Cl)cc1	SENP8 block-2 46 | SENP8 conf 62
O=C(Nc1ccccc1N1CCCC1)c1ccc([N+](=O)[O-])o1	SENP8 block-2 40 | SENP8 conf 54
O=S(=O)(Nc1ccc(O)c(NS(=O)(=O)c2ccccc2)c1)c1ccccc1	none
CN1C2=C(C(=O)CC(C)(C)C2)C(c2cccs2)C2=C1CC(C)(C)CC2=O	none
C/C(CC(C)C)=N/Nc1ccc([N+](=O)[O-])cc1[N+](=O)[O-]	none
CCOc1ccc(NC(=O)CSc2ccc(-c3cccnc3)nn2)cc1	none
COc1ccc2cc3[n+](cc2c1OC)CCc1cc2c(cc1-3)OCO2	SENP8 block-2 53.3! | SENP8 conf inactive
Cc1ccc(N/C=C/c2onc(C)c2[N+](=O)[O-])cc1	SENP7 inh 77.8, SENP8 block-2 53.5, SENP6 block 59.6 | SENP8 conf inactive
COc1ccccc1/C=N/N1C(=O)c2cccc3cccc(c23)C1=O	none
Cc1cccc(N2C(=O)/C(=C\c3ccc(C(=O)O)cc3)c3ccccc3C2=O)c1	SENP8 block-2 43 | SENP8 conf inactive
Cc1ccc(NNC(N)=S)cc1Cl	SENP8 block-2 60 | SENP8 conf inactive
O=C(Nc1ccc(-n2cnnn2)cc1)c1cn2ccccc2n1	none
COC(=O)CSc1nnc(CNc2ccc(OC)cc2)n1C	SENP8 block-2 69.2 | SENP8 conf inactive
COc1ccccc1OCCCn1c(=O)oc2ccc(C)cc21	SENP8 block-2 41 | SENP8 conf inactive
O=[N+]([O-])c1ccc(N/N=C/c2sc(N3CCOCC3)nc2-c2ccccc2)c(S(=O)(=O)Nc2ccccc2Cl)c1	SENP8 block-2 46 (no result: SENP7 inh, SENP8 block-1, SENP6 block) | SENP8 conf inactive
S=C(CN1CCCC1=S)NCCc1ccccc1	none
O=C(O)CCC1OC(=O)C(O)=C1c1ccccc1 (centres undefined)	SENP8 block-2 40 | SENP8 conf inactive
O=c1cc(-c2ccc(O)cc2)oc2cc(O)c([C@@H]3O[C@H](CO)[C@@H](O)[C@H](O)[C@H]3O)c(O)c12	SENP8 block-2 45 | SENP8 conf inactive
O=C(Nc1ccc(O)cc1)C1CC=CCC1 (centres undefined)	SENP8 block-2 41.2 | SENP8 conf 49.0
O=C(O)c1cc([N+](=O)[O-])ccc1N1CCCCC1	SENP8 block-2 42 | SENP8 conf inactive
Oc1ccccc1/C=N/N1CCN(c2ccccn2)CC1	none
O=C(N/N=C/c1cc([N+](=O)[O-])ccc1Cl)c1cc(-c2ccccc2)nc2ccccc12	SENP8 block-2 41.4 | SENP8 conf inactive
COc1ccc(CN2C(=O)C(CC(=O)NCc3cccs3)CC(C(=O)N(C)C)=C2C)cc1 (centres undefined)	none (no result: SENP7 inh, SENP8 block-1, SENP6 block)
CC(Nc1ccc(Br)cc1)C(=O)N/N=C/c1ccccc1OCc1ccccc1 (centres undefined)	SENP8 block-2 46 | SENP8 conf inactive
CCCOc1ccc(OCCn2nc(C(=O)O)c3ccccc3c2=O)cc1	none
CC1CCCC/C1=N/Nc1ccc([N+](=O)[O-])cc1[N+](=O)[O-] (centres undefined)	SENP8 block-2 47 | SENP8 conf inactive
Cc1nc2ccc(NC(=O)c3ccc(C)c(S(=O)(=O)N4CCOCC4)c3)cc2s1	none
Nc1cc(Cl)nc(N/N=C/c2ccc([N+](=O)[O-])cc2)n1	none
Nc1cc(N)cc(-c2nc3ccccc3[nH]2)c1	none
CC1=NN(c2ccc(C)cc2C)C(=O)C1C(c1cccc(O)c1)C1C(=O)N(c2ccc(C)cc2C)N=C1C (centres undefined)	SENP8 block-2 60 | SENP8 conf 44
O=C(O)c1cccc(N2C(=O)c3ccc4c5c(ccc(c35)C2=O)C(=O)N(c2cccc(C(=O)O)c2)C4=O)c1	SENP8 block-2 50 | SENP8 conf 50
COc1cc(N(C(C)=O)c2ccc(O)c(C(=O)O)c2)c2ncccc2c1	SENP8 block-2 44.0 (no result: SENP7 inh, SENP8 block-1, SENP6 block) | SENP8 conf 61.2
Cc1[nH][nH]c(=O)c1C(c1c(C)[nH][nH]c1=O)c1cn(Cc2ccc(F)cc2)c2ccccc12	SENP8 block-2 77 (no result: SENP7 inh, SENP8 block-1, SENP6 block) | SENP8 conf 73
Cc1cc(C)c(C)c(S(=O)(=O)NCc2ccc(C(=O)N3CCCCC3)cc2)c1C	SENP8 block-2 42 | SENP8 conf inactive
COc1ccc(C(=O)CNc2ccc(C)cc2C)cc1	SENP8 block-2 54 | SENP8 conf inactive
O=c1ccc(NS(=O)(=O)c2ccccc2Cl)cn1Cc1ccc(Cl)c(Cl)c1	SENP8 block-2 39 | SENP8 conf inactive
CCC(=O)N(CCC(Cc1ccccc1)c1ccc2c(c1)OCO2)Cc1ccccc1F (centres undefined)	SENP8 block-2 40 | SENP8 conf inactive
Cc1c(CN(C)C)c2c(n1C)C(=O)c1ccc(Br)cc1-2	none
CCOc1[nH]n(-c2ccccc2)c(=O)c1C=Nc1ccc(C(=O)OC)cc1	SENP8 block-2 54 | SENP8 conf inactive
O=C(O)c1c(N2CCCCC2)ccc([N+](=O)[O-])c1N1CCCCC1	SENP8 block-2 40 | SENP8 conf inactive
Cc1ccc(C(=O)OCC(=O)Nc2sc3c(c2C#N)CCC3)cc1	none
O=C(Cn1nnc2ccccc2c1=O)NCC1CCC(C(=O)O)CC1 (centres undefined)	none
CCOc1[nH]n(-c2ccccc2)c(=O)c1C=Nc1ccc(Cl)cc1	SENP8 block-2 40 | SENP8 conf inactive
